Screens: PubChem, Broad Institute
INS-1E rescue – protection of INS-1E cells from cytokine death, primary screen, ATP luminescence, single point; INS-1E cytokine-induced death, 48 h; normalised: neutral wells 0, positive control 100; protection from cytokine-induced ATP loss, % at 10 µM; actives 0.1% (n = 20,000); AID 488910, 2010;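 active = mean replicate protection from cytokine-induced ATP loss at least 50% and at least 75% of replicates each reaching 50%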
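Assay system: INS-1E rat insulinoma cells. Amount: 8000 cells per well. Medium: phenol-red-free RPMI with 5% fetal bovine serum. Reagent: IL-1β, TNF-α and IFN-γ cytokine mix. Doses: one compound concentration, pin transfer. Schedule: 48 h co-treatment, 10 min post-lysis read. Detection: CellTiter-Glo luminescence measuring cellular ATP.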
YB-1 expression – inhibitors of YB-1 gene expression, primary screen, cell-based, fluorescence; actives 0.37% (n = 30,000); U2OS, qRT-PCR YB-1 vs CDIP delta delta Cp, 16 h; active compounds read high; zero = DMSO, each unit about twofold; delta delta Cp (YB-1 minus CDIP) (test concentration not listed);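 active = delta delta Cp rounded down to an integer at or above 3, about 3 SD of DMSO wells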;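 note: higher means less YB-1 transcript or more CDIP transcript relative to DMSO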
T cruzi HTS – inhibitors of intracellular Trypanosoma cruzi, primary screen, cell-based, plate reader, single point, set 2; activity score (inhibition), % at 5.01 µM; actives 4.9% (n = 22,000); intracellular Trypanosoma cruzi in host cells; AID 651903, 2012; in the data active = activity score above about 55%;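 note: parasites and compound incubated about four days before reading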
Large screens that a line does not name were inactive. Shown is part of a subset that was picked to be rich in hits.

C[C@H]1CN([C@@H](C)CO)C(=O)c2cccc(NC(=O)c3ccncc3)c2O[C@@H]1CN(C)Cc1ccc(Oc2ccccc2)cc1	T cruzi HTS 78
C[C@@H]1CN([C@@H](C)CO)C(=O)c2cccc(NS(=O)(=O)c3cccs3)c2O[C@@H]1CN(C)C(=O)Nc1ccc(F)cc1	none
C[C@@H]1CCCCO[C@H](CN(C)C(=O)CCC(F)(F)F)[C@@H](C)CN([C@H](C)CO)C(=O)c2cc(NC(=O)CCC(F)(F)F)ccc2O1	none
C[C@H](CO)N1C[C@H](C)[C@H](CN(C)Cc2ccc(Oc3ccccc3)cc2)Oc2ccc(NC(=O)Cc3ccccc3)cc2CC1=O	none
C[C@H](CO)N1C[C@H](C)[C@H](CN(C)CC2CCCCC2)Oc2c(NC(=O)c3ccncc3)cccc2C1=O	none
Cn1c(C(C#N)C(=O)c2ccccc2I)nc2ccccc21 (stereo not given)	none (no result: INS-1E rescue, T cruzi HTS)
C[C@@H]1CN([C@@H](C)CO)C(=O)c2cccc(NC(=O)C3CC3)c2O[C@@H]1CN(C)Cc1ccc(C(=O)Nc2ccccc2N)cc1	INS-1E rescue 59
Cc1noc(C)c1NC(=O)Nc1cccc2c1O[C@@H](CN(C)S(=O)(=O)c1cccs1)[C@H](C)CN([C@H](C)CO)C2=O	none
C[C@H](CO)N1C[C@H](C)[C@H](CN(C)C(=O)Nc2ccc3c(c2)OCO3)Oc2ncc(C#Cc3ccc(C(F)(F)F)cc3)cc2C1=O	T cruzi HTS 82.7 (no result: INS-1E rescue)
C[C@H]1CN([C@@H](C)CO)C(=O)c2cccc(NC(=O)Nc3ccc(C(F)(F)F)cc3)c2O[C@H]1CN(C)Cc1ccc(Oc2ccccc2)cc1	T cruzi HTS 69
C[C@H](CO)N1C[C@H](C)[C@H](CN(C)S(=O)(=O)c2ccc(Cl)cc2)Oc2ccc(NS(=O)(=O)c3ccccc3)cc2CC1=O	none
COc1ccc(CN(C)C[C@@H]2Oc3ccc(NC(=O)Nc4ccc(C(F)(F)F)cc4)cc3CC(=O)N([C@H](C)CO)C[C@H]2C)cc1	none
C[C@H](CO)N1C[C@H](C)[C@H](CN(C)C(=O)NC2CCCCC2)Oc2ncc(C#Cc3cccc(F)c3)cc2C1=O	T cruzi HTS 63 (no result: INS-1E rescue)
C[C@@H]1CN([C@@H](C)CO)C(=O)c2cc(NC(=O)Cc3cn(C)c4ccccc34)ccc2O[C@@H]1CN(C)C(=O)Nc1ccc(C(F)(F)F)cc1	none
C[C@H]1CN([C@@H](C)CO)C(=O)c2cccc(NC(=O)c3ccncc3)c2O[C@@H]1CN(C)Cc1ccncc1	none
C[C@H](CO)N1C[C@H](C)[C@H](CN(C)S(=O)(=O)c2ccc(C#N)cc2)Oc2ncc(C#Cc3ccc(C(F)(F)F)cc3)cc2C1=O	T cruzi HTS 87
O=C(NO)c1cccc(C(=O)N/N=C/c2cccnc2Br)c1	none
C[C@H](CO)N1C[C@H](C)[C@@H](CN(C)Cc2ccc(Oc3ccccc3)cc2)Oc2c(NC(=O)c3ccncc3)cccc2C1=O	T cruzi HTS 66
COc1ccc(S(=O)(=O)N(C)C[C@H]2Oc3ccc(NC(=O)CCCN(C)C)cc3CC(=O)N([C@H](C)CO)C[C@H]2C)cc1	none
COc1ccc(CN(C)C[C@H]2Oc3ccc(NC(=O)Nc4ccc(C(F)(F)F)cc4)cc3CC(=O)N([C@H](C)CO)C[C@H]2C)cc1	T cruzi HTS 74
CC(C)NC(=O)N(C)C[C@H]1Oc2c(NC(=O)Nc3ccc(C(F)(F)F)cc3)cccc2C(=O)N([C@@H](C)CO)C[C@@H]1C	none
C[C@@H]1CN([C@@H](C)CO)C(=O)c2cc(NS(=O)(=O)c3ccc(F)cc3)ccc2O[C@@H]1CN(C)Cc1ccc(C(=O)Nc2ccccc2N)cc1	none
C=C1C(=O)O[C@H]2[C@H]1[C@@H](OC(=O)C(C)(O)C(C)Cl)C(OC(C)=O)/C(C(=O)OC)=C\CC[C@@]1(C)O[C@H]21 (stereo not given in full)	none (no result: INS-1E rescue, T cruzi HTS)
COc1cc(C=O)cc2c1[nH]c1ccccc12	none (no result: INS-1E rescue, T cruzi HTS)
COc1ccc(CN(C)C[C@H]2Oc3ccc(NC(=O)Nc4ccc(C(F)(F)F)cc4)cc3CC(=O)N([C@@H](C)CO)C[C@H]2C)cc1	T cruzi HTS 68
COc1ccc(NC(=O)N(C)C[C@H]2Oc3c(NS(=O)(=O)c4ccc(F)cc4)cccc3C(=O)N([C@@H](C)CO)C[C@H]2C)cc1	T cruzi HTS 64.2
C[C@H]1CN([C@@H](C)CO)C(=O)c2cc(NS(=O)(=O)c3ccc(Cl)cc3)ccc2O[C@H]1CN(C)S(C)(=O)=O	none (no result: INS-1E rescue)
C[N+]1(C)CCCC(OC(=O)C(O)(c2ccccc2)c2ccccc2)C1 (stereo not given)	YB-1 expression 8.9 (no result: INS-1E rescue, T cruzi HTS)
COc1ccc(CN(C)C[C@@H]2Oc3ccc(NC(=O)Nc4cccc5ccccc45)cc3CC(=O)N([C@H](C)CO)C[C@H]2C)cc1	T cruzi HTS 65.0
C[C@H](CO)N1C[C@H](C)[C@H](CN(C)Cc2ccc(-c3ccccc3)cc2)Oc2ccc(NC(=O)c3ccncc3)cc2CC1=O	none
COC(=O)C1=CO[C@@H](OC2OC(O)C(O)C(O)C2CO)[C@H]2[C@@H]1C=CC21C=C([C@H](C)O)C(=O)O1 (stereo not given in full)	none (no result: INS-1E rescue, T cruzi HTS)
COc1ccc(CN(C)C[C@H]2Oc3ccc(NC(=O)Nc4ccc(OC)cc4)cc3CC(=O)N([C@H](C)CO)C[C@H]2C)cc1	none
COCCOC(=O)N1C(=O)[C@@]2(c3cc(C#Cc4ccc(OC)cc4)ccc31)[C@H](C(=O)N1CCN(c3ncccn3)CC1)[C@H]1C(=O)O[C@H](c3ccccc3)[C@H](c3ccccc3)N1[C@@H]2c1ccc(OCCO)cc1	none (no result: INS-1E rescue, T cruzi HTS)
COc1ccc(S(=O)(=O)Nc2ccc3c(c2)C(=O)N([C@H](C)CO)C[C@H](C)[C@@H](CN(C)Cc2ccc(Cl)c(Cl)c2)O3)cc1	none
Cc1noc(C)c1NC(=O)Nc1ccc2c(c1)CC(=O)N([C@@H](C)CO)C[C@@H](C)[C@@H](CN(C)S(=O)(=O)c1c(C)noc1C)O2	none
COc1ccc(NC(=O)Nc2ccc3c(c2)CC(=O)N([C@@H](C)CO)C[C@@H](C)[C@@H](CN(C)Cc2ccc(-c4ccccc4)cc2)O3)cc1	none
C[C@@H]1CN([C@@H](C)CO)C(=O)c2cccc(NC(=O)Nc3ccccc3)c2O[C@@H]1CN(C)C(=O)Nc1ccc(F)cc1	none
C[C@@H]1CCCCO[C@H](CN(C)Cc2ccccc2)[C@@H](C)CN([C@H](C)CO)C(=O)c2cc(NC(=O)Nc3ccc(C(F)(F)F)cc3)ccc2O1	T cruzi HTS 71.1
COc1ccc(NC(=O)Nc2ccc3c(c2)C(=O)N([C@H](C)CO)C[C@H](C)[C@H](CN(C)C(=O)CCCN(C)C)OCCCC[C@@H](C)O3)cc1	none
O=C(O)c1oc(C(=O)O)c(OCc2ccccc2)c1OCc1ccccc1	none (no result: INS-1E rescue, T cruzi HTS)
C[C@H]1CN([C@@H](C)CO)C(=O)c2cccc(NC(=O)Nc3ccc(C(F)(F)F)cc3)c2O[C@H]1CN(C)S(=O)(=O)c1cccs1	none
